Laboratory results from PMC9064050 (RSC Advances, 2019).

Legend:
[1] = tested on: EB–DNA; conditions: at the concentration of 50 μM EB; cited from earlier work
[2] = tested on: liver cancer (HepG2); test: In vitro anticancer MTT assay; assay type: cell-based, human; conditions: 50% cell death following 72 h exposure
How it was run: (§1)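 MTT viability: cells seeded at 1 × 10^5 per well and incubated 24 h at 37 °C, 5% CO2. Treated with test compound at 10–100 μg mL−1 (from DMSO). Medium removed, wells PBS-washed, RPMI-1640 plus MTT (5 mg mL−1 solution) added for 4 h at 37 °C. Formazan dissolved in DMSO, read at 570 nm. Triplicate wells; IC50 from % viability; cisplatin as reference.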

[3] = tested on: breast (MCF-7); test: In vitro anticancer MTT assay; assay type: cell-based, human; conditions: 50% cell death following 72 h exposure
How it was run: as §1

[4] = tested on: human lung cancer (A549); test: In vitro anticancer MTT assay; assay type: cell-based; conditions: 50% cell death following 72 h exposure
How it was run: as §1

[5] = tested on: normal human dermal fibroblast (NHDF); test: MTT assay on normal cells; assay type: cell-based; conditions: normal cell line; 50% cell death following 72 h exposure
How it was run: as §1

[6] = tested on: Aspergillus niger; test: Kirby–Bauer agar disc diffusion; assay type: cell-based
How it was run: (§2)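 Kirby–Bauer disc diffusion on Mueller–Hinton agar (pH 7.2, autoclaved 121 °C for 15 min, ~4 mm deep, held 2–8 °C for 24 h). Plates spread with 24 h cultures. 6 mm discs loaded with 20 μL of 100 μM test compound. Bacteria incubated at 37 °C for 48 h; fungi at 22 °C for 7 days. Clear-zone diameter measured by ruler; % inhibition by eqn (20) against 6 mm control.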

[7] = tested on: Mucor indicus; test: Kirby–Bauer agar disc diffusion; assay type: cell-based
How it was run: as §2

[8] = tested on: Candida albicans; test: Kirby–Bauer agar disc diffusion; assay type: cell-based
How it was run: as §2

[9] = tested on: Bacillus cereus; test: Kirby–Bauer agar disc diffusion; assay type: cell-based
How it was run: as §2

[10] = tested on: Shigella flexneri; test: Kirby–Bauer agar disc diffusion; assay type: cell-based
How it was run: as §2

[11] = tested on: Pseudomonas aeruginosa; test: Kirby–Bauer agar disc diffusion; assay type: cell-based
How it was run: as §2

[12] = tested on: Chromobacterium violaceum; test: Kirby–Bauer agar disc diffusion; assay type: cell-based
How it was run: as §2

[13] = tested on: Escherichia coli; test: Kirby–Bauer agar disc diffusion; assay type: cell-based
How it was run: as §2

[14] = tested on: Staphylococcus aureus; test: Kirby–Bauer agar disc diffusion; assay type: cell-based
How it was run: as §2

[15] = tested on: Salmonella enteric serovar typhi; test: Kirby–Bauer agar disc diffusion; assay type: cell-based
How it was run: as §2

CC[n+]1c(-c2ccccc2)c2cc(N)ccc2c2ccc(N)cc21 [EB, ethidium bromide]
KEB (binding constant of EB to DNA) [1]: 10^7 M^−1

N.N.[Cl][Pt][Cl] [Cisplatin, cisplatin]
IC50 HepG2 [2]: 06.94 µg/mL
IC50 MCF-7 [3]: 06.11 µg/mL
IC50 A549 [4]: 09.62 µg/mL
IC50 NHDF [5]: 08.08 µg/mL

C[C@@H]1[C@H](O)[C@@H](C)/C=C/C=C/C=C/C=C/C=C/C=C/C=C/[C@H](O[C@@H]2O[C@H](C)[C@@H](O)[C@H](N)[C@@H]2O)C[C@@H]2O[C@](O)(C[C@@H](O)C[C@@H](O)[C@H](O)CC[C@@H](O)C[C@@H](O)CC(=O)O[C@H]1C)C[C@H](O)[C@H]2C(=O)O [Amphotericin B, amphotericin B]
zone of inhibition at 100 µM ([6]; Aspergillus niger, read-out: diameter of clear zone inhibition): 15 mm
inhibition% ([6]; H = Aspergillus niger, eqn (20)): 60%
inhibition% ([7]; J = Mucor indicus, eqn (20)): 65%
zone of inhibition at 100 µM ([7]; Mucor indicus, read-out: diameter of clear zone inhibition): 17 mm
zone of inhibition at 100 µM ([8]; Candida albicans, read-out: diameter of clear zone inhibition): 17 mm
inhibition% ([8]; I = Candida albicans, eqn (20)): 65%

NCC[C@H](O)C(=O)N[C@@H]1C[C@H](N)[C@@H](O[C@H]2O[C@H](CN)[C@@H](O)[C@H](O)[C@H]2O)[C@H](O)[C@H]1O[C@H]1O[C@H](CO)[C@@H](O)[C@H](N)[C@H]1O [Amikacin, amikacin]
zone of inhibition at 100 µM ([9]; Bacillus cereus, read-out: diameter of clear zone inhibition): 20 mm
inhibition% ([9]; G = (+)Bacillus cereus, eqn (20)): 70%
inhibition% ([10]; E = (−)Shigella flexneri, eqn (20)): 70%
zone of inhibition at 100 µM ([10]; Shigella flexneri, read-out: diameter of clear zone inhibition): 20 mm
inhibition% ([11]; D = (−)Pseudomonas aeruginosa, eqn (20)): 70%
zone of inhibition at 100 µM ([11]; Pseudomonas aeruginosa, read-out: diameter of clear zone inhibition): 20 mm
inhibition% ([12]; C = (−)Chromobacterium violaceum, eqn (20)): 75%
zone of inhibition at 100 µM ([12]; Chromobacterium violaceum, read-out: diameter of clear zone inhibition): 24 mm
inhibition% ([13]; A = (−) Escherichia coli, from zone diameter, eqn (20)): 73%
zone of inhibition at 100 µM ([13]; Escherichia coli, read-out: diameter of clear zone inhibition): 22 mm
inhibition% ([14]; F = (+)Staphylococcus aureus, eqn (20)): 70%
zone of inhibition at 100 µM ([14]; Staphylococcus aureus, read-out: diameter of clear zone inhibition): 20 mm
inhibition% ([15]; B = (−)Salmonella enteric serovar typhi, eqn (20)): 73%
zone of inhibition at 100 µM ([15]; Salmonella, TYPHI, read-out: diameter of clear zone inhibition): 22 mm
